Test results taken from ChEMBL document CHEMBL1153629, “Antitumor activity of deoxypodophyllotoxin isolated from Anthriscus sylvestris: Induction of G2/M cell cycle arrest and caspase-dependent apoptosis” (2009).
Active and inactive are the calls of the source. The rule behind the calls is not given here.

Columns and labels:
[1] = system: HeLa; test: Antiproliferative activity against human HeLa cells at 0.1 uM after 24 hrs; format: functional, cell-based
Outline: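 HeLa cells grown in DMEM with FBS were seeded in 96-well plates and exposed for 12, 24 or 48 h to compound dissolved in DMSO (final DMSO under 0.1%). WST-8 (Cell Counting Kit-8) was added, and OD at 450 nm was read after 30 min. Survival was expressed as % of untreated control, in triplicate, with two further independent experiments.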

[2] = Inhibition of tubulin polymerization by turbidity assay
Outline: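 Turbidity assay: tubulin in reaction buffer with GTP at 37 °C, test agent at 0.25 and 0.50 µM, taxol 0.1 µM as positive control. A340 read every 30 s for 60 min with gentle plate agitation.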

[3] = system: HeLa; test: Cell cycle arrest in human HeLa cells assessed as accumulation at G1 phase at 0.5 uM after 48 hrs using propidium iodide staining by FACS analysis; format: functional
Outline: (§1)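 HeLa cells grown in DMEM/FBS, 24 h to adhere, then given 0.5 µM from DMSO stock (DMSO <0.1% in medium). Harvested at 0, 12, 24 and 48 h, PBS-washed and fixed in 70% ethanol. Stained with 50 µg/ml propidium iodide plus 100 µg/ml RNase A at 37 °C in the dark for ≥3 h. Read by flow cytometry; sub-G1 fraction scored as apoptotic.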

[4] = system: HeLa; test: Cell cycle arrest in human HeLa cells assessed as accumulation at G2 phase at 0.5 uM after 24 hrs using propidium iodide staining by FACS analysis; format: functional; outline: as §1
[5] = system: HeLa; test: Cell cycle arrest in human HeLa cells assessed as accumulation at sub G1 phase at 0.5 uM after 24 hrs using propidium iodide staining by FACS analysis; format: functional; outline: as §1
[6] = system: HeLa; test: Cell cycle arrest in human HeLa cells assessed as accumulation at G1 phase at 0.5 uM after 12 hrs using propidium iodide staining by FACS analysis; format: functional; outline: as §1
[7] = system: HeLa; test: Induction of apoptosis in human HeLa cells assessed as PARP cleavage after 24 to 48 hrs by Western blot analysis; format: functional, cell-based
Outline: (§2)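 HeLa cells treated with 0.5 µM for 0–48 h (sampled at 0, 3, 6, 12, 24, 48 h). Whole-cell lysates made in 20 mM HEPES pH 7.2, 1% Triton X-100, 10% glycerol, 150 mM NaCl, leupeptin, 1 mM PMSF. Lysates run on SDS–PAGE, immunoblotted with the indicated antibodies, GAPDH as loading control.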

[8] = system: HeLa; test: Cell cycle arrest in human HeLa cells assessed as accumulation at sub G1 phase at 0.5 uM after 12 hrs using propidium iodide staining by FACS analysis; format: functional; outline: as §1
[9] = system: HeLa; test: Cell cycle arrest in human HeLa cells assessed as accumulation at G2 phase at 0.5 uM after 12 hrs using propidium iodide staining by FACS analysis; format: functional; outline: as §1
[10] = system: HeLa; test: Inhibition of microtubule assembly in human HeLa cells assessed as loss of stabilization of microtubule bundles by immunofluorescence staining; format: cell-based
Outline: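 HeLa cells given 0.25 µM for 24 h alongside DMSO vehicle and 0.1 µM taxol controls. Indirect immunofluorescence with anti-α-tubulin and an Alexa Fluor 488 secondary antibody; microtubule network imaged by spectral confocal microscopy.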

[11] = system: HeLa; test: Induction of apoptosis in human HeLa cells assessed as caspase 3 cleavage at 0.5 uM; format: functional, cell-based; conditions: TDE = time-dependent effect; outline: as §2
[12] = system: HeLa; test: Cell cycle arrest in human HeLa cells assessed as accumulation at S phase at 0.5 uM after 48 hrs using propidium iodide staining by FACS analysis; format: functional; outline: as §1
[13] = system: HeLa; test: Cell cycle arrest in human HeLa cells assessed as accumulation at G2 phase at 0.5 uM after 48 hrs using propidium iodide staining by FACS analysis; format: functional; outline: as §1
[14] = system: HeLa; test: Cell cycle arrest in human HeLa cells assessed as accumulation at S phase at 0.5 uM after 12 hrs using propidium iodide staining by FACS analysis; format: functional; outline: as §1
[15] = system: HeLa; test: Cell cycle arrest in human HeLa cells assessed as accumulation at G1 phase at 0.5 uM after 24 hrs using propidium iodide staining by FACS analysis; format: functional; outline: as §1
[16] = system: HeLa; test: Induction of apoptosis in human HeLa cells assessed as breakdown of nuclei by immunostaining method; format: functional, cell-based
Outline: (§3)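 HeLa cells exposed to 0.5 µM for 48 h. Microtubules stained with anti-α-tubulin and an Alexa Fluor 488 secondary antibody, DNA with TO-PRO-3 iodide. Fragmented nuclei scored by confocal microscopy.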

[17] = system: HeLa; test: Cell cycle arrest at G2/M phase in human HeLa cells assessed as decrease in cyclin A expression at 0.5 uM after 48 hrs by Western blot analysis; format: functional, cell-based; outline: as §2
[18] = system: HeLa; test: Cell cycle arrest in human HeLa cells assessed as accumulation at S phase at 0.5 uM after 24 hrs using propidium iodide staining by FACS analysis; format: functional; outline: as §1
[19] = system: HeLa; test: Induction of apoptosis in human HeLa cells assessed as caspase 7 cleavage at 0.5 uM; format: functional, cell-based; conditions: TDE = time-dependent effect; outline: as §2
[20] = system: HeLa; test: Antiproliferative activity against human HeLa cells at 0.25 uM after 24 hrs; format: functional, cell-based
Outline: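 HeLa cells in 96-well culture, treated for 12, 24 and 48 h, done in triplicate; after treatment, incubated 24 h more at 37 °C, 5% CO2. WST-8 (Cell Counting Kit-8) added, OD read at 450 nm after 30 min. Survival expressed relative to untreated cells; two further independent experiments.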

[21] = system: HeLa; test: Cell cycle arrest at G2/M phase in human HeLa cells assessed as increase in cyclin B1 expression at 0.5 uM after 3 to 24 hrs by Western blot analysis; format: functional, cell-based; outline: as §2
[22] = system: HeLa; test: Cell cycle arrest in human HeLa cells assessed as accumulation at sub G1 phase at 0.5 uM after 48 hrs using propidium iodide staining by FACS analysis; format: functional; outline: as §1
[23] = system: HeLa; test: Induction of apoptosis in human HeLa cells assessed as fragmentation of chromosomal DNA by immunostaining method; format: functional, cell-based; outline: as §3

Q: What does the source list for CC(=O)O[C@H]1C(=O)[C@@]2(C)[C@H]([C@H](OC(=O)c3ccccc3)[C@]3(O)C[C@H](OC(=O)[C@H](O)[C@@H](NC(=O)c4ccccc4)c4ccccc4)C(C)=C1C3(C)C)[C@]1(OC(C)=O)CO[C@@H]1C[C@@H]2O?
A: Activity [1]: Active; Activity [2]: inactive

Q: What does the source list for COc1cc([C@@H]2c3cc4c(cc3C[C@H]3COC(=O)[C@@H]32)OCO4)cc(OC)c1OC [DESOXYPODOPHYLLOTOXIN]?
A: Activity [3]: 6.8%; Activity [4]: 87.8%; Activity [5]: 4.5%; Activity [6]: 12%; Activity [7]: Active; Activity [8]: 0.2%; Activity [9]: 58.9%; Activity [10]: inactive; Activity [11]: tde; Activity [12]: 11%; Activity [13]: 82.1%; Activity [14]: 28.9%; Activity [15]: 3.5%; Activity [16]: Active; Activity [17]: Active; Activity [18]: 8.6%; Activity [19]: tde; Activity [20]: Active; Activity [21]: Active; Activity [22]: 29.7%; Activity [2]: Dose-dependent effect; Activity [23]: Active
